The test system of one experiment is MT4. The experiment in a line: Logarithm of cytotoxic concentration that causes half of the cells to die in mock-infected MT-4 cell cultures. In kind it is functional, Homo sapiens. Put shortly: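 Mock-infected MT-4 cell cultures exposed to compound; viability read spectrophotometrically as mitochondrial dehydrogenase reduction of yellow MTT to blue formazan in metabolically active cells. CC50 taken as the concentration killing half the cells, run alongside HIV-infected cultures.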

Experiment [1] in a line: Logarithm of inhibitory concentration against HIV-induced cytopathogenicity in MT-4 cell cultures. In kind it is functional, cell-based. To be noted: Human immunodeficiency virus 1, MT4. Put shortly:
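Protection of MT-4 cell cultures against HIV-induced cytopathogenicity. Reduction of yellow MTT to blue formazan by mitochondrial dehydrogenases of metabolically active cells is read spectrophotometrically in HIV- and mock-infected cultures. IC50 is the concentration giving 50% protection against HIV-induced cytopathogenicity. CC50 is the concentration killing half the cells in mock-infected cultures.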

For orientation: pCC50 means the CC50 on a negative log10 scale, so that one unit is a factor of ten. A high value points to a small CC50. In general, IC50 refers to the concentration needed to halve the response being measured. A high value points to a need for much substance. Consider `O=C1NCCCC1C(=O)NNC(=S)Nc1cc(Cl)cc(Cl)c1` (centres undefined), for which the pCC50 in the experiment on MT4 is on record as 4.3. Further, the IC50 in experiment [1] is > 50.1 µM.
For `COc1cccc(CC/N=C(\S)Nc2ccc(C#N)cc2)c1`, in that order: 4.3 and 1.58 µM.
In the same order, the values of `O=C(N/N=C(\S)Nc1cc(Cl)cc(Cl)c1)c1ccccc1F` are 5.1 and > 7.94 µM.
In the same order, the values of `CC(NCCc1cccs1)c1cc(C#N)ccc1O` (centres undefined) are <4 and > 100 µM.
Consider `CSc1cccnc1C(=O)NCc1ccc(N)cc1`, for which the pCC50 with MT4 is <4. The compound also had an IC50 in experiment [1] of 39.8 µM.
For the compound `CC(Nc1ncccc1C(N)=O)c1cccc(Cl)c1` (centres undefined), in the experiment on MT4, the pCC50 is reported as <4. The compound also gave an IC50 in experiment [1] of 12.6 µM.
For `CC(C)n1c(O)nnc1Sc1cccc(C(F)(F)F)c1`, in that order: <4 and 79.4 µM.
For `N#Cc1ccc(O)c(NC(=O)Nc2cccc(F)c2)c1`, in that order: <4 and > 100 µM.
As to `Oc1cc(O)cc(CNc2cc(Cl)c(Cl)c(Cl)c2)c1`, the pCC50 with MT4 was 4.3. In addition, in experiment [1], the IC50 is > 50.1 µM.
In the same order, the values of `S=C(NCc1ccc(Cl)c(Cl)c1)Nc1cccnc1` are 4.4 and > 39.8 µM.
In the same order, the values of `O=C(Nc1cccnc1)Nc1nc(Cl)ccc1Cl` are <4 and 31.6 µM.
In the same order, the values of `CCCc1cc(O)nc(SCC(C)(C)c2ccccc2)n1` are <4.3 and 15.8 µM.
As for `O=C(Cc1ccc(I)cc1)Nc1ncccc1O`, in the experiment with MT4, the pCC50 is on record as <4. Moreover, in experiment [1], the IC50 is > 100 µM.
Turning to `NC(=O)N/N=C\c1ccccc1NCc1ccccn1`, in the experiment with MT4, the pCC50 was <4. For the same compound, the IC50 in experiment [1] is 6.31 µM.
In the same order, the values of `COC(C/N=C(\S)Nc1c(Br)cc(Cl)cc1Br)OC` are <4 and 25.1 µM.
In the same order, the values of `CC(C)(C)c1nc(COc2ccc(C(N)=O)c(O)c2)no1` are <4 and > 100 µM.
In the same order, the values of `NC(=O)N/N=C\c1cc(Cl)ccc1Nc1cccc(Cl)c1` are <4 and 2.51 µM.

These data come from ChEMBL document CHEMBL1145815, “SYNOPSIS: SYNthesize and OPtimize System in Silico” (J Med Chem, 2003).
